STAT3 blocker – IL-6 driven STAT3 reporter inhibitors, primary screen, U3A cells, luciferase, luminescence, MLSCN library; IL-6 STAT3-luciferase reporter; host cell line lacks STAT1; inhibition, % at 5.5 µM; 190,000 tested, 0.89% active; AID 862, 2007;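 active = inhibition above the mean inhibition across all screened compounds plus 3 SD, cut at about 44% in these data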;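 note: 0% = DMSO only wells and 100% = 100 µM nifuroxazide control wells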
PPC-1+TRAIL kill – compounds killing PPC-1 cancer cells with TRAIL present, primary screen, TRAIL potentiator project, ATPLite luminescence, uHTS. PPC-1 cells + TRAIL, ATPLite viability luminescence. cell killing (% activity), % at 4 µM or 5 µM. 220,000 tested, 0.41% active. AID 1443, 2008;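 active = cell killing above 50% in the first pass at 4 µM, then a duplicate retest at 5 µM averaging 50% or more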;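 note: plate controls were cells with TRAIL plus DMSO for no effect and medium-only wells lacking cells for full effect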
H9c2 TAG inh – inhibitors of triacylglycerol accumulation, primary screen, cell-based, uHTS, fluorescence, H9c2; 230,000 tested, 0.66% active; AID 651582, 2012; H9c2 cells, Nile Red lipid (TAG) fluorescence; cells loaded with 200 µM oleic acid; inhibition, % at 12.5 µM;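 active = pattern-corrected inhibition of lipid staining of at least 50% with the nuclear-stain viability signal not falling by more than 50%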;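 note: 0% = DMSO wells and 100% = triacsin C control wells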
STAT1 inh – STAT1 signaling inhibitors, primary screen, cell-based, HTS, luciferase reporter | NIH 3T3 STAT1-luciferase reporter, IFN-gamma, luminescence | inhibition, % at 5.5 µM | 200,000 tested, 0.35% active;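 active = inhibition above a set limit, the mean inhibition across all tested compounds plus 3 SD, cut at about 34% in these data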;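 note: 0% = IFN-gamma with DMSO and 100% = IFN-gamma with 300 µM nifuroxazide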
Platelet DG rel – inhibitors of platelet dense granule secretion, primary screen, cell-based, MLPCN, human platelets; human platelet-rich plasma, SFLLRN dense granule ATP release, luminescence; inhibition, %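 (compounds screened at 7.5 µM in platelet-rich plasma)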; 300,000 tested, 0.22% active; AID 1663, 2009;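 active = mean replicate score, as percent of positive control, at or above 50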
Lipid droplet – inhibitors of hepatocyte lipid droplet formation, primary screen, imaging, high-throughput imaging, BODIPY stain; AML12 mouse hepatocytes, oleate lipid droplets; inhibition, % at 6.5 µM; 240,000 tested, 0.4% active; AID 1656, 2009;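 active = lipid droplet intensity inhibited by at least 50%, with more than 500 cells counted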
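Technique: fluorescence imaging, 20x objective, two fields per well / Assay system: AML12 hepatocytes (mouse) / Measure: % inhibition of lipid droplet signal / Doses: 6.5 µM single-point dosing / Incubation: overnight exposure / Reagent: 100 µM oleic acid challenge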
TAG conf – triacylglycerol accumulation inhibitors, retest, confirmation, cell-based, single concentration, Nile Red fluorescence, H9c2; H9c2 lipid accumulation; cells loaded with 200 µM oleic acid; 990 tested, 71% active; shares compounds with H9c2 TAG inh; inhibition, % at 12.5 µM;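 active = mean inhibition across replicates of 40% or more; inactive = mean inhibition below 40%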;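 note: plate controls were DMSO only wells for no effect and Triacsin C treated wells for full effect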
An asterisk follows results filed as active; ? = inconclusive; · = no result shown. Only some compounds are listed: those with a hit (about 1.5% of all), similar ones and a draw of the others.

SMILES	STAT3 blocker	PPC-1+TRAIL kill	H9c2 TAG inh	STAT1 inh	Platelet DG rel	Lipid droplet	TAG conf
CCCNC(=O)C1(C)CCCN(Cc2ccccc2N(C)C)C1 (stereo unspecified)	·	·	4	·	·	·	·
OC1CC2CCC(C1)N2CCCN1c2ccccc2Sc2ccc(Cl)cc21 (stereo unspecified)	·	·	104*	·	·	·	79*
O=C(CSc1nnc(Cn2nnc3ccccc32)o1)Nc1cccc(Cl)c1	12	16	-1	-6	-1	·	·
CC(C)c1ccc(C2C3=C(COC3=O)Nc3cc4c(cc32)OCO4)cc1 (stereo unspecified)	-41	19	54*	-19	15	?	39
CC1(c2ccccc2)NC(=O)N(CC(=O)N2CCN(S(=O)(=O)c3cccs3)CC2)C1=O (stereo unspecified)	·	·	0	·	-2	·	·
COc1cccc(/C=N/NC(=O)CSc2cccc3cccnc23)c1	·	-12	61*	·	-5	7	56*
O=C(COC(=O)c1n[nH]c2ccccc12)Nc1cccc(S(=O)(=O)N2CCOCC2)c1	14	20	7	14	?	-17	·
CN1C(=O)N(CC(=O)c2ccc3c(c2)OCO3)C(=O)C12CCCCC2	·	·	-6	·	·	·	·
Nc1ccc(N(CCO)CCO)cc1	4	8	3	-4	8	-2	·
CCNC(=O)C1(C)CCCN(C(=O)c2cc(C)nn2C(C)(C)C)C1 (stereo unspecified)	·	·	-10	·	·	·	·
N#CC1C=Cc2c(ccc3ccccc23)N1C(=O)c1ccccc1 (stereo unspecified)	·	·	60*	·	·	·	56*
COc1ccc(-c2ccc(C(=O)Nc3cc(OC)c(OC)c(OC)c3)c3occc23)c(C)c1	·	·	0	·	·	·	·
CC(C)(C)OC(=O)N(CCc1ccccc1)Cc1ccc(OCc2cccc(NC(=O)/C=C/c3ccccc3)c2)cc1	·	·	51*	·	·	·	65*
NC(Cc1ccc(F)cc1)c1csc(Nc2ccc(C(F)(F)F)cn2)n1 (stereo unspecified)	·	·	90*	·	·	·	74*
Fc1ccc(Cn2cnc3ccccc32)cc1	15	5	-17	-2	2	8	·
Cc1ccc(-c2nc(NC(=O)c3cc(C(C)(C)C)nn3C)sc2C)cc1Cl	·	4	68*	·	·	·	86*
CC[C@H](C)[C@H](NC(N)=O)C(=O)NCCc1ccc(OC)c(OC)c1	-2	14	94*	-5	5	20	3
CC(=O)Nc1cccc(-c2ccnc3c2CC(C(=O)Nc2ccc(C(C)C)cc2)O3)c1 (stereo unspecified)	·	·	-28	·	·	·	·
CCCCCCSc1ccc([C@H]2N[C@@](CC(C)C)(C(=O)OC)[C@H]3C(=O)N(C)C(=O)[C@@H]23)cc1OC	·	·	64*	·	5	·	55*
COc1cc2c(cc1OC)CN(C(=S)Nc1ccccc1Cl)CC2	29	5	62*	16	4	-6	6
Cc1cccc(-n2ncc3c2CCCC3NC(=O)c2ccncc2)c1C (stereo unspecified)	·	·	-11	·	·	·	·
Cc1nnsc1NC(=O)OCc1ccc(Cl)cc1Cl	27	17	10	3	3	·	·
COc1ccc([C@H]2C[C@H](O)[C@@H](n3cc(-c4ccc(F)cc4)nn3)CN2Cc2cccs2)cc1	·	·	59*	·	·	·	52*
CN(C)CCCNc1nc2sc3c(c2c(=O)n1CCc1ccccc1)CCCCC3	·	17	60*	·	17	7	34
Cc1ccnc2nc(C(=O)OCC(=O)N(C)C3CCCCC3)nn12	·	·	1	·	·	·	·
SMILES	STAT3 blocker	PPC-1+TRAIL kill	H9c2 TAG inh	STAT1 inh	Platelet DG rel	Lipid droplet	TAG conf
CCC(C)Nc1nc(-c2cccc(OC)c2O)nc2ccccc12 (stereo unspecified)	-7	·	57*	-2	-1	14	44*
OCCCn1c(C2CCCN2c2nc(-c3ccc(F)cc3)cs2)nc2cc(C(F)(F)F)ccc21 (stereo unspecified)	·	·	60*	·	1	·	57*
Cc1nc(SCc2nnc(-c3ccc(Cl)cc3)o2)c2c3c(sc2n1)CCC3	·	14	·	·	·	·	·
O=C(CC1SC(=O)N(c2ccccc2)C1=O)Nc1ccccc1 (stereo unspecified)	4	3	·	6	0	·	·
CCOC(=O)C1=C(C)N(C[C@@H]2CC[C@@H](Cc3ccc(-c4ccccc4)cc3)O2)C(=O)NC1c1cccc2ccccc12 (stereo partly specified)	·	·	78*	·	·	·	78*
C[C@@H]1CN([C@H](C)CO)S(=O)(=O)c2ccc(Br)cc2O[C@@H]1CN(C)Cc1ccc(-c2ccccc2)cc1	·	·	-8	·	·	·	·
CCO[C@@H]1OC(C(=O)NCc2nc3ccccc3[nH]2)=C[C@H](c2cn(C(C)=O)c3ccccc23)[C@H]1CCCO	·	16	53*	8	16	12	28
CCN=c1scc(-c2ccc(F)cc2)n1/N=C/c1ccccn1	24	28	-42	-41	-10	-9	·
COc1ccc(C[C@H]2CN3C(=NC[C@@H]3C(C)C)N2CCNC(=O)c2ccc(C)c(Br)c2)cc1	·	16	·	20	-3	2	·
O=C(O)C(Cc1ccccc1)N1C(=O)C=CC1=O (stereo unspecified)	·	·	-1	·	·	·	·
O=C(Nc1ccc(Br)cc1F)c1nc[nH]c1C(=O)N1CCc2ccccc2C1	·	·	14	·	·	·	·
COC(c1ccccc1)c1nc2ccccc2[nH]c1=O (stereo unspecified)	·	·	·	·	0	-6	·
CSc1cc(-c2ccccc2)n(Cc2c(Cl)cccc2Cl)c(=O)c1C#N	2	8	58*	1	7	8	68*
C[C@H](CO)N1C[C@H](C)[C@@H](CN(C)S(=O)(=O)c2ccc(-n3cccn3)cc2)OCc2cnnn2CCCC1=O	·	·	7	·	·	·	·
C[C@@H]1CN([C@H](C)CO)C(=O)CCCn2cc(nn2)CO[C@H]1CN(C)C(=O)Nc1ccc2c(c1)OCO2	·	·	-9	·	·	·	·
CN(Cc1ccccc1)C(=O)c1ccc(Nc2nc(C(N)Cc3ccccc3)cs2)nc1 (stereo unspecified)	·	·	52*	·	·	·	49*
COc1cc(NC(=O)c2nccn2C)cc(C(=O)Nc2cccc(C(F)(F)F)c2)c1	·	3	107*	·	0	7	26
CCOC(=O)C(=CNc1cc(C)nn1C(C)(C)C)C(=O)OCC	0	9	-21	15	-2	12	·
COc1cccc(-c2nc(-c3ccc(NC(=O)Cc4ccccc4OC)cc3)no2)c1	14	2	51*	-4	·	-7	55*
